Experimental data: ChEMBL document CHEMBL4130635, “2,4-Diaminoquinazolines as Dual Toll-like Receptor (TLR) 7/8 Modulators for the Treatment of Hepatitis B Virus” (J Med Chem, 2018)
Calls of active or inactive are those of the source. No cut-off for these calls is given here.

Legend:
Plasma [1] = assay: Proinflammatory activity in C57BL/6J mouse plasma assessed as IL-1beta levels at 0.3 mg/kg, po by multiplex assay (reference value: 60 pg/ml); format: functional
[2] = biological target: TLR7 and TLR8 (Homo sapiens) (UniProt Q9NYK1+Q9NR97); assay: Agonist activity at TLR7/8 in human PBMCs co-cultured with primary human hepatocytes infected with HBV genotype C for 12 days assessed as increase in MIP-1alpha levels up to 5 uM measured after 42 days
[3] = Protein binding in rat plasma fraction at 5 uM after 4.5 hrs LC-MS/MS-based rapid equilibrium dialysis method; format: ADME, cell-free; settings: read-out: PPB (converted)
Liver [4] = assay: Upregulation of IP-10 mRNA expression levels in C57BL/6J mouse liver at 10 mg/kg, po by RT-qPCR analysis (reference value: 1); format: functional
Cynomolgus monkey [5] = assay: Induction of G-CSF in cynomolgus monkey plasma at 3 mg/kg, po after 24 hrs by Luminex assay (reference value: 85 pg/ml); format: functional, organism-based; settings: Macaca fascicularis
Procedure, shortened: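 Healthy cynomolgus monkeys given single oral doses of 1, 3, 9 and 30 mg/kg, with a 2-week wash-out planned between doses. Systemic cytokine levels in plasma were sampled at 0.5, 1, 2, 4, 9 and 24 h postdose.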

Plasma [6] = assay: Proinflammatory activity in C57BL/6J mouse plasma assessed as TNFalpha levels at 0.3 mg/kg, po by multiplex assay (reference value: 70 pg/ml); format: functional, organism-based
Plasma [7] = assay: Anti-inflammatory activity in C57BL/6J mouse plasma assessed as IL-10 levels at 3 mg/kg, po by multiplex assay (reference value: 120 pg/ml); format: functional
Procedure, shortened: (§1)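 Single oral gavage in 20% HP-β-CD to healthy C57BL/6 mice, groups of 15 at 0.3, 1, 3, 10 or 30 mg/kg. Three mice per group sacrificed at 0.5, 1, 2, 4 or 7 h. Plasma and liver cytokines by multiplex, maximum level reported, rounded to nearest multiple of 5.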

[8] = Cmax in C57BL/6J mouse liver at 3 mg/kg, po by LC-MS analysis; format: ADME, organism-based; design: dose 3 mg/kg, route oral
Procedure, shortened: (§2)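 Healthy C57BL/6 mice, groups of 15, given a single oral dose (0.3, 1, 3, 10 or 30 mg/kg) in 20% HP-β-CD. Blood drawn at 0.5 h. Three mice per group sacrificed at 0.5, 1, 2, 4 or 7 h, and compound in plasma and liver measured by LC−MS. Values rounded to whole numbers.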

[9] = Stability in rat hepatocytes assessed compound turnover at 1 uM after 60 mins; format: ADME, cell-based, Hepatocyte; settings: read-out: Drug metabolism
Liver [10] = assay: Proinflammatory activity in C57BL/6J mouse liver assessed as IL-6 levels at 0.3 mg/kg, po by multiplex assay (reference value: 10 pg/g); format: functional, organism-based
Cynomolgus monkey [11] = assay: Toxicity in cynomolgus monkey assessed as induction of emesis at 30 mg/kg, po after 1 hr postdosing; format: organism-based, Macaca fascicularis; settings: in vivo
Liver [12] = assay: Effect on cytokine profile in C57BL/6J mouse liver assessed as IFNgamma levels at 0.3 mg/kg, po by multiplex assay; format: functional, organism-based; procedure, shortened: as §1
Plasma [13] = assay: Proinflammatory activity in C57BL/6J mouse plasma assessed as IL-6 levels at 30 mg/kg, po by multiplex assay (reference value: 505 pg/ml); format: functional
[14] = biological target: Voltage-gated inwardly rectifying potassium channel KCNH2 (Homo sapiens, UniProt Q12809); assay: Inhibition of radioligand binding to human ERG expressed in HEK293 cell membranes by scintillation counting method
[15] = Solubility of the compound in FeSSIF; format: physicochemical
[16] = biological target: T1, Toll-like receptor 8 (Homo sapiens) (UniProt Q9NR97); assay: Agonist activity at human TLR8 expressed in HEK293 cells assessed as induction of receptor activation incubated for 6 hrs by NF-kappaB-luciferase reporter gene assay; format: cell-based
T1 sequence (whole entry): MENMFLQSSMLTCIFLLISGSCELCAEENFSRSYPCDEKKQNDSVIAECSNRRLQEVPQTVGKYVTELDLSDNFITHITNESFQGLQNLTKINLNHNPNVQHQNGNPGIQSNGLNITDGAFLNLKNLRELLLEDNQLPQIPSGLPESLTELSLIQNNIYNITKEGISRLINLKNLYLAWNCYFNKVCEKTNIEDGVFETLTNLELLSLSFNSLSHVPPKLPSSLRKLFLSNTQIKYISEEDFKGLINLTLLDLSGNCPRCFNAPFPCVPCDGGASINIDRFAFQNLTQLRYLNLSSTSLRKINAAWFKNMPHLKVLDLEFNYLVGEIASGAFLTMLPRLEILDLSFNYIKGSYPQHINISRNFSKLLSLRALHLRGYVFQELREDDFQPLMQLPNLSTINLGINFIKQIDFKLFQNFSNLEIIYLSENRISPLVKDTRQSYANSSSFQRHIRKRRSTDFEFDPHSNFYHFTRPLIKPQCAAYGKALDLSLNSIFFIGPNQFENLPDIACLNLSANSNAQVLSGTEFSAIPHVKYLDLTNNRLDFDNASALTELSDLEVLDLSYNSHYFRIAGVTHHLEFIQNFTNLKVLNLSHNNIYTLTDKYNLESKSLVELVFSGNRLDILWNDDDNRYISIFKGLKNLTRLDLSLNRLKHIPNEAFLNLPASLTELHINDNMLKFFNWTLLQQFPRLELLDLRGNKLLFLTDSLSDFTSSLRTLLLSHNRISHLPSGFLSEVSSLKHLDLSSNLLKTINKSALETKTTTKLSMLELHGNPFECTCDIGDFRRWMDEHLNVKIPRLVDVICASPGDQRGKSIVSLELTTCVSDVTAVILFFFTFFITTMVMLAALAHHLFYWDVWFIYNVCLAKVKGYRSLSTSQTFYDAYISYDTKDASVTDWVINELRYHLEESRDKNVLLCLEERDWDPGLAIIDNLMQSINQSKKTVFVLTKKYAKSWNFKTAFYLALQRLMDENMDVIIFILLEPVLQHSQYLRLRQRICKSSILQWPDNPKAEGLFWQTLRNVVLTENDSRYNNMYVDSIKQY

Liver [17] = assay: Induction of IFNalpha levels in C57BL/6J mouse liver at 0.3 mg/kg, po by ELISA (reference value: 30 pg/g); format: functional
Cytochrome P450 2D6 = Cytochrome P450 2D6 (Homo sapiens, UniProt P10635); assay: Inhibition of CYP2D6 (unknown origin); format: ADME
Plasma [18] = assay: Effect on cytokine profile in C57BL/6J mouse plasma assessed as IFNgamma levels at 10 mg/kg, po by multiplex assay; format: functional; procedure, shortened: as §1
[19] = Intrinsic clearance in cynomolgus monkey liver microsomes assessed per mg protein at 1 uM up to 60 mins; format: ADME, Macaca fascicularis, microsome; settings: read-out: CLH
Procedure, shortened: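 Cynomolgus monkey liver microsomes at 1 mg/mL microsomal protein, incubated at 37 °C with 1 μM test compound. Serial samples taken at intervals up to 60 min and analysed for remaining compound concentration to derive intrinsic clearance, expressed as (μL/min)/mg protein and rounded to the nearest whole number.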

[20] = Cmax in C57BL/6J mouse plasma at 1 mg/kg, po by LC-MS analysis; format: ADME, organism-based; design: dose 1 mg/kg, route oral; procedure, shortened: as §2
[21] = Cmax in C57BL/6J mouse plasma at 30 mg/kg, po by LC-MS analysis; format: ADME, organism-based; design: dose 30 mg/kg, route oral; procedure, shortened: as §2

TLR7 and TLR8 (Homo sapiens), sequence (Q9NYK1 whole entry, looked up, one chain of several): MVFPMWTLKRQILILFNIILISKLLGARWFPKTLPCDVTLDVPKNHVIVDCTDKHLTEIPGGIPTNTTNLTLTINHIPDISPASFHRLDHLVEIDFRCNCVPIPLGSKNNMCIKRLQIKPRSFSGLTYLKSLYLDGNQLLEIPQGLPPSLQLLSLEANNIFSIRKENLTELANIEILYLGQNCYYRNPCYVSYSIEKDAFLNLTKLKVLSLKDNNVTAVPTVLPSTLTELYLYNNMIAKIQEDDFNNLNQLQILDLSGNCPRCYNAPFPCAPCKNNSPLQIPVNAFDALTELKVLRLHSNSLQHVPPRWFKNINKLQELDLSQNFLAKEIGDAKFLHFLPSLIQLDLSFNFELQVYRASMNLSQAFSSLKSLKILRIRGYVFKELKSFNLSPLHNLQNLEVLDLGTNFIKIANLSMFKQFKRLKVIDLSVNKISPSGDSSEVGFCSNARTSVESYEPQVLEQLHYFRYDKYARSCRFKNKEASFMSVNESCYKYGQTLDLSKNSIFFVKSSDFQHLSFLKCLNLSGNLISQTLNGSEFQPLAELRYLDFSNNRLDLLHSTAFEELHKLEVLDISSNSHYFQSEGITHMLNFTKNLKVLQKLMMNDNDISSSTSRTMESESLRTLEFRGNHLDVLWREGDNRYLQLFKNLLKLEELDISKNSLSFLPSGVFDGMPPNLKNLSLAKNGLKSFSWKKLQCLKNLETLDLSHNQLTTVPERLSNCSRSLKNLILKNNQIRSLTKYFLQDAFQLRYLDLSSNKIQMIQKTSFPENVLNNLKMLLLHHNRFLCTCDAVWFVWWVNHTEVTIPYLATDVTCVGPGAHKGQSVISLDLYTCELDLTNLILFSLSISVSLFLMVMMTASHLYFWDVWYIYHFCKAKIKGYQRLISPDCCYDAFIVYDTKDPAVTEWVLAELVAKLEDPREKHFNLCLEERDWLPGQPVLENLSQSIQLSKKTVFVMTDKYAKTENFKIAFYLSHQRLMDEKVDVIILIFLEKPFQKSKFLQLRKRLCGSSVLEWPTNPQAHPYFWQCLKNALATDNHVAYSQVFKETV
Voltage-gated inwardly rectifying potassium channel KCNH2, sequence (Q12809 whole entry): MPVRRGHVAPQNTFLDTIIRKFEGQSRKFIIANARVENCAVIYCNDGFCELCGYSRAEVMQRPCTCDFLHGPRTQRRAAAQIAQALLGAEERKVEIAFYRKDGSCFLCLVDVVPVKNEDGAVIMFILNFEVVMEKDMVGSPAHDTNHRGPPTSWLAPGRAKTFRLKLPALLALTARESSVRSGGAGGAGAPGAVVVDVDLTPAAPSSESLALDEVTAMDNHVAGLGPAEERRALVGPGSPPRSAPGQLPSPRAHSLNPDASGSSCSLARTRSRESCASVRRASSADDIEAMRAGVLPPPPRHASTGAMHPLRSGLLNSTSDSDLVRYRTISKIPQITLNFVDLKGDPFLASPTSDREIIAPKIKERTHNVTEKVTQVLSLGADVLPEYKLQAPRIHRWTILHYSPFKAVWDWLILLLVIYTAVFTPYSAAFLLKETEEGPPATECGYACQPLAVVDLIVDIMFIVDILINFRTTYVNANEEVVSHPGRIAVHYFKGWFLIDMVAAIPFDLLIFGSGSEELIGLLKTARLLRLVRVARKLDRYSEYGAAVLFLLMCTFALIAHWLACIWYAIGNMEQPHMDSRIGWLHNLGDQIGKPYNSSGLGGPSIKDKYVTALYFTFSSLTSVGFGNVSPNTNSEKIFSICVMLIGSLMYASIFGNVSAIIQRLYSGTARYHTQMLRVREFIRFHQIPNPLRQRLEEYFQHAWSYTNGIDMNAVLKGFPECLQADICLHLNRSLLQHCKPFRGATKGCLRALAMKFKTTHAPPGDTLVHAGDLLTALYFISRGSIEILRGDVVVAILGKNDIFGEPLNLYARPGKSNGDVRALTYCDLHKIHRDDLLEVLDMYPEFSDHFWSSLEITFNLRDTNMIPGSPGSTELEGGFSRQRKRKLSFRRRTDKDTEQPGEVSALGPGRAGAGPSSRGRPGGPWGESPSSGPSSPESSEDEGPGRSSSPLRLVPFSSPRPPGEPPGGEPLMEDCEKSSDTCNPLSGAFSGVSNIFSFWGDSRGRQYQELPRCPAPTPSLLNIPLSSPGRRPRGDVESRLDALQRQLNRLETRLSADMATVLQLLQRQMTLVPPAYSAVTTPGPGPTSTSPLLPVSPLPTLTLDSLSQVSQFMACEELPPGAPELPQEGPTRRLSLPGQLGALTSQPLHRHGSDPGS
Cytochrome P450 2D6, sequence (P10635 whole entry): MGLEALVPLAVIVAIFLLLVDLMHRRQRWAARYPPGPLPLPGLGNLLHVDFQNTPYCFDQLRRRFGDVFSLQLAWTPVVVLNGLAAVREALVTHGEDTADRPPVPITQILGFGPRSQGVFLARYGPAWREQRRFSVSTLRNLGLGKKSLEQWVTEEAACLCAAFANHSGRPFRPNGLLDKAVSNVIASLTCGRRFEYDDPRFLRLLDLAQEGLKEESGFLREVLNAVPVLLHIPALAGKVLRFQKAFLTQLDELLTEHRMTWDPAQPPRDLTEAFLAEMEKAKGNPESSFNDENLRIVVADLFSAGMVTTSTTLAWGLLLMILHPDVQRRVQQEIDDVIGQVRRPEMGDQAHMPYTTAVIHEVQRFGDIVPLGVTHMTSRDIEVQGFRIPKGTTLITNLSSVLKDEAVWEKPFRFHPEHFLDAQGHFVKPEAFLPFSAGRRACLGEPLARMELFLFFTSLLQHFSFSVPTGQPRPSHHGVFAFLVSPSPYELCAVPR

**Q.** What does the source list for `CCC[C@@H](CCO)Nc1nc(N)nc2c(F)cccc12`?
**A.** Activity (Plasma [1]): 50 pg/mL; Activity [2]: Active; fraction unbound at 4.5 h, 5 µM [3]: 0.47; fold change (FC) (Liver [4]): 800; Activity (Cynomolgus monkey [5]): Below limit of detection; Activity (Plasma [6]): Below limit of detection; Activity (Plasma [7]): 1115 pg/mL; Cmax [8]: 385 ng/g; metabolised at 1 h, 1 µM [9]: 96%; Activity (Liver [10]): Below limit of detection; Activity (Cynomolgus monkey [11]): Toxic; Activity (Liver [12]): Below limit of detection; Activity (Plasma [13]): >10000 pg/mL; IC50 [14]: > 10 µM; solubility [15]: > 4000 µg/mL; MEC [16]: 0.16 µM; Activity (Liver [17]): 100 pg/g; IC50 (Cytochrome P450 2D6): 5.7 µM; Activity (Plasma [18]): 295 pg/mL; microsomal CLint at 1 µM [19]: 16 µL/min/mg; Cmax [20]: 9 ng/mL; Cmax [21]: 813 ng/mL
